In ChEMBL document CHEMBL1147411, “7-Hydroxynaphthalen-1-yl-urea and -amide antagonists of human vanilloid receptor 1” (Bioorg Med Chem Lett, 2004):

Columns and labels:
[1] = target: T1, Transient receptor potential cation channel subfamily V member 1 (Homo sapiens, UniProt Q8NER1); assay: Increased [Ca2+] influx in HEK293 cell […] human vanilloid receptor subtype 1; type: functional, cell-based
Method in brief: (§1)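 hVR1/HEK cells on poly-D-lysine-coated plates were loaded with Fluo-3/AM for 1 h after 2 days. Cells received single compound concentrations, and intracellular Ca2+ was read by FLIPR for 3 min. Capsaicin was then added at […] final to fully activate VR1.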

[2] = target: T1, Transient receptor potential cation channel subfamily V member 1; assay: Displacement of [3H]-RTX binding to human vanilloid receptor subtype 1 expressed in HEK293 cell membranes (inactive)
Method in brief: (§2)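 Human VR1 stably expressed in HEK293 cells. Membranes were made by homogenizing, spinning at 3000 rpm for 10 min, and spinning the supernatant at 18,000 rpm for 20 min. Binding was 60 min at 37 °C with 0.3–0.6 nM [3H]-RTX in HEPES buffer pH 7.4. Samples were ice-cooled, given α-acid glycoprotein, centrifuged, and the pellet counted. Nonspecific binding used 200 nM unlabeled RTX. Percent inhibition calculated; Ki by Cheng–Prusoff.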

[3] = target: T1, Transient receptor potential cation channel subfamily V member 1; assay: Functional antagonistic activity against human vanilloid receptor subtype 1 in HEK293 cell […] as inhibition of agonist-induced increases in intracellular [Ca2+] levels; type: cell-based
Method in brief: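 Fluo-3/AM-loaded hVR1/HEK cells were read by FLIPR. Cells were incubated with compound, then challenged with capsaicin at a concentration giving ~80% maximal response. IC50 came from the inhibition of the capsaicin-induced Ca2+ rise.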

[4] = target: T1, Transient receptor potential cation channel subfamily V member 1; assay: Binding affinity towards cloned human vanilloid receptor subtype 1 in HEK293 cell membranes using [3H]RTX as radioligand; method in brief: as §2
[5] = target: T1, Transient receptor potential cation channel subfamily V member 1; assay: Displacement of [3H]RTX binding to human vanilloid receptor subtype 1 expressed in HEK293 cell membranes at 10 uM; method in brief: as §2
[6] = target: T1, Transient receptor potential cation channel subfamily V member 1; assay: Increased [Ca2+] influx in HEK293 cell […] human vanilloid receptor subtype 1 (inactive); type: functional, cell-based; method in brief: as §1

T1 sequence (Q8NER1 whole entry): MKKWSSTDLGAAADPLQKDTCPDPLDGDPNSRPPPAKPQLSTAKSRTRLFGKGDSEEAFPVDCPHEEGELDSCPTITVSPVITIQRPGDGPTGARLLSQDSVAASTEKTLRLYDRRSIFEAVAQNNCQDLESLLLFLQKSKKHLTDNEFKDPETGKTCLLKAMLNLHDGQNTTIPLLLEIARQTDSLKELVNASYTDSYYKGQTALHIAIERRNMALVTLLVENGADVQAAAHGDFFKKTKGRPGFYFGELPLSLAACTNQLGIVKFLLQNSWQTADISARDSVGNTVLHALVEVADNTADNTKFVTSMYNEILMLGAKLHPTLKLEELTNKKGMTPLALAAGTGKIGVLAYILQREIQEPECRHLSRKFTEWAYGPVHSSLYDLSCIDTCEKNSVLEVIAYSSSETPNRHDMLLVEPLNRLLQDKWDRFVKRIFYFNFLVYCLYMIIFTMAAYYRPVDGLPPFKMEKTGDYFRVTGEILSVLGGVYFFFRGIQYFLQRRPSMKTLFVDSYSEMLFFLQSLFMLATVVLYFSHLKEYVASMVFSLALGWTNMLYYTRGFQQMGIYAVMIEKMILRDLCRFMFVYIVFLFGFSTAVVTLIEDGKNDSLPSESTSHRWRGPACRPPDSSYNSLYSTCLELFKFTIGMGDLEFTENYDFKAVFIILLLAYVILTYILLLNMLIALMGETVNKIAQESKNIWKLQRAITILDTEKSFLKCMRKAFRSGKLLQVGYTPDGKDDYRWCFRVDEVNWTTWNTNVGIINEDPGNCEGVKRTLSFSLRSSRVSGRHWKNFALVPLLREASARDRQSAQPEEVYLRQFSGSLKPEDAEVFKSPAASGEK

Structure (SMILES) | IC50 [3] [nM] | Ki [4] [nM] | other results
O=C(NCCSCc1cccc(C(F)(F)F)c1)N1CCSCC1 |  |  | EC50 [1]: 390 nM
O=C(Nc1cccc2ccc(O)cc12)Oc1ccccc1 | 6300 |  | Ki [2]: > 10000 nM
O=C(NCc1ccc(F)c(F)c1)Nc1cccc2ccc(O)cc12 |  | 7 | 
Oc1cc2c(cc1O)CN(C(=S)NCCc1ccc(Cl)cc1)CCC2 [CAPSAZEPINE] | 100 | 120 | 
O=C(Cc1ccc(Cl)c(Cl)c1)Nc1cccc2ccc(O)cc12 | 770 |  | 
O=C(NCCc1ccc(Cl)c(Cl)c1)Nc1cccc2ccc(O)cc12 | 90 | 1 | 
O=C(NCc1cccc(C(F)(F)F)c1)Nc1cccc2ccc(O)cc12 | 26 | 2.1 | 
O=C(NCc1ccc(Cl)c(Cl)c1)Nc1cccc2ccc(O)cc12 | 15 | 2 | 
O=C(Nc1cccc2ccc(O)cc12)c1ccc(Cl)cc1 | 320 |  | inhibition [5]: 28%
O=C(CCc1ccc(Cl)c(Cl)c1)Nc1cccc2ccc(O)cc12 | 17 | 4.6 | 
O=C(NCc1ccc(C(F)(F)F)cc1)Nc1cccc2ccc(O)cc12 | 4 | 1 | 
O=C(Nc1cccc2ccc(O)cc12)N(Cc1ccccc1)Cc1ccccc1 |  |  | IC50 [6]: > 10000 nM
O=C(CCc1ccc(Cl)cc1)Nc1cccc2ccc(O)cc12 | 21 | 9.8 | 
CC(NC(=O)Nc1cccc2ccc(O)cc12)c1ccc(C(F)(F)F)cc1 (stereo not drawn) |  | 4 | 
O=C(NCc1ccccc1)Nc1cccc2ccc(O)cc12 | 45 |  | 
CN(Cc1ccccc1)C(=O)Nc1cccc2ccc(O)cc12 |  |  | IC50 [6]: > 10000 nM; Ki [2]: > 10000 nM
O=C(NCc1ccc(OC(F)(F)F)cc1)Nc1cccc2ccc(O)cc12 | 27 | 1 | 
